Assay results from PubChem BioAssay AID493046 (Johns Hopkins Ion Channel Center, 2011).
Calls of active or inactive are those of the source.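 The calls were made as follows: active = KCNQ5 potassium channel activity raised or lowered at any tested dose, with a dose response curve obtained; inactive = no effect at any dose, or no curve obtained.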

molecular target: Potassium voltage-gated channel subfamily KQT member 5 (Homo sapiens) (UniProt Q9NR82); assay: KCNQ5 activity selectivity test – cell-based, thallium flux, selectivity assay for KCNQ2 activator project, dose response (AID 493046); settings: CHO-K1 transfected KCNQ5, FluxOR thallium flux fluorescence; series mostly up to 30 µM
How it was run: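 Reagent: potassium sulfate plus thallium sulfate depolarizing stimulus; material: KCNQ5-transfected CHO-K1 cells; benchmarks: vehicle controls as normalization reference; incubation: transfection 24 h before, dye 90 min, compound 20 min, room temperature; signal: FluxOR thallium flux fluorescence, kinetic read; measure: fluorescence ratio as percent change versus vehicle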

Chain of Potassium voltage-gated channel subfamily KQT member 5 (Homo sapiens) (Q9NR82 whole entry, looked up): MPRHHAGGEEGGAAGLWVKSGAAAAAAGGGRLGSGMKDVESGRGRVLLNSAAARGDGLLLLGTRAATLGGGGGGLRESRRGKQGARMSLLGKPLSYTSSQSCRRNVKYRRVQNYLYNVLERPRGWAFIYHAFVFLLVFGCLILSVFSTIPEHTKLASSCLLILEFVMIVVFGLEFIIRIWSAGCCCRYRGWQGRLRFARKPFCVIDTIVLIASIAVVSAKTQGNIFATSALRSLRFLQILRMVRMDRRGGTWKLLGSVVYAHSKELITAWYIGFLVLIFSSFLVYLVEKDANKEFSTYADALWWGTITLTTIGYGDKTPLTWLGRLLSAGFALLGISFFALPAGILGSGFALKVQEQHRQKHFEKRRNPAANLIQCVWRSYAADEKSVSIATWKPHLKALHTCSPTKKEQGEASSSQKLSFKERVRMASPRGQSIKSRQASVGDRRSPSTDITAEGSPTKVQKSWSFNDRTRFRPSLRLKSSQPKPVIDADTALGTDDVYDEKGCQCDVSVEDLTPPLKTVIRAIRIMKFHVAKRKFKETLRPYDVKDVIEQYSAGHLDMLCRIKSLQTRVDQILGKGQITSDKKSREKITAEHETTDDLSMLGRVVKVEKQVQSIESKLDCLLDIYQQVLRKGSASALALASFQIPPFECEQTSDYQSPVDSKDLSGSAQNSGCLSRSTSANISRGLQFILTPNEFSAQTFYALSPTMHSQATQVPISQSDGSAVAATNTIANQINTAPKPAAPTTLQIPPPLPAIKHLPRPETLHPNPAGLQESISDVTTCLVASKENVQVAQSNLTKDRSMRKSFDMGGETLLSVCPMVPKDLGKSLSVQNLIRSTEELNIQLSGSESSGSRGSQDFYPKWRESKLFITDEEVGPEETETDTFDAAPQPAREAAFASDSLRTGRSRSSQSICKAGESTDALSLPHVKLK

outcome, inactive:
Cc1cccc(C)c1NC(=O)C1CC2CCC1C2 (stereo not given)
Cc1cc(C)c(NC(=O)C2CC3CCC2C3)c(C)c1 (stereo not given)
Cc1cc(C)c(NC(=O)CC(C)(C)C)c(Cl)c1
Cc1ccc(C)c(NC(=O)C2CC3CCC2C3)c1 (stereo not given)
CCCCC(=O)Nc1c(C)cc(C)cc1Cl
